Data reported in ChEMBL document CHEMBL3286189, “Discovery and SAR studies of a novel class of cytotoxic 1,4-disubstituted piperidines via Ugi reaction” (Eur J Med Chem, 2014).

Key:
NCI-H460 = assay: Anticancer activity against human NCI-H460 cells; format: functional
Procedure, shortened: (§1)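 Values come from the NCI 60-cell-line human tumour panel, run on a single analog. Cytostatic and cytotoxic responses were read for each cell line across graded molar concentrations of that compound.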

[1] = Anticancer activity against human OVCAR4 cells; format: functional; procedure, shortened: as §1
[2] = Anticancer activity against human HCC2998 cells; format: functional; procedure, shortened: as §1
KM12 = assay: Anticancer activity against human KM12 cells; format: functional; procedure, shortened: as §1
[3] = Anticancer activity against human MOLT4 cells; format: functional; procedure, shortened: as §1
786-0 = assay: Anticancer activity against human 786-0 cells; format: functional; procedure, shortened: as §1
SR = assay: Anticancer activity against human SR cells; format: functional; procedure, shortened: as §1
L1210 = assay: Cytostatic activity against mouse L1210 cells assessed as inhibition of cell proliferation after 48 hrs by coulter counting analysis; format: functional, cell-based; details: Mus musculus, L1210, 48 h
Procedure, shortened: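 Anti-proliferative screen in murine leukemia L1210, human T-lymphocyte CEM and human cervix carcinoma HeLa cultures. The value reported is the IC50, the concentration that inhibits cell proliferation by 50%.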

HT-29 = assay: Anticancer activity against human HT-29 cells; format: functional; procedure, shortened: as §1
[4] = Anticancer activity against human HCT15 cells; format: functional; procedure, shortened: as §1
CAKI-1 = assay: Cytostatic activity against human Caki1 cells assessed as inhibition of cell proliferation after 96 hrs by coulter counting analysis; format: functional, cell-based; details: CAKI-1, 96 h
Procedure, shortened: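 Anti-proliferative testing extended to human kidney Caki-1 and human liver Huh-7 tumour cells. The value reported is the IC50, the concentration that inhibits tumour cell growth by 50%.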

PC-3 = assay: Anticancer activity against human PC3 cells; format: functional; procedure, shortened: as §1
[5] = Anticancer activity against human SF295 cells; format: functional; procedure, shortened: as §1
HOP-62 = assay: Anticancer activity against human HOP62 cells; format: functional; procedure, shortened: as §1
HCT-116 = assay: Anticancer activity against human HCT116 cells; format: functional; procedure, shortened: as §1
[6] = Anticancer activity against human OVCAR3 cells; format: functional; procedure, shortened: as §1
DU-145 = assay: Anticancer activity against human DU145 cells; format: functional; procedure, shortened: as §1
IGROV-1 = assay: Anticancer activity against human IGROV1 cells; format: functional; procedure, shortened: as §1
SK-MEL-5 = assay: Anticancer activity against human SK-MEL-5 cells; format: functional; procedure, shortened: as §1
[7] = read-out: pLC50 (the source's name) (converted)

In the case of CC(C)(C)OC(=O)N[C@@H](Cc1ccccc1)C(=O)N(Cc1ccccc1)C1(C(=O)NCc2ccccc2)CCN(Cc2ccccc2)CC1, the GI50 (NCI-H460) is reported as 3.02 µM, the CC50 (NCI-H460; [7]) is reported as over 100 µM and the TGI (NCI-H460; read-out: pTGI (converted)) is reported as 87.1 µM. It also gave a GI50 ([1]; OVCAR-4) of 3.24 µM, a CC50 ([1]; OVCAR-4, read-out: pLC50 (the source's name) (converted)) of over 100 µM and a TGI ([1]; OVCAR-4, read-out: pTGI) of over 100 µM. It also gave a GI50 ([2]; HCC 2998) of 4.57 µM, a CC50 ([2]; HCC 2998, read-out: pLC50 (the source's name) (converted)) of over 100 µM and a TGI ([2]; HCC 2998, read-out: pTGI) of over 100 µM. The GI50 (KM12) was 4.17 µM, the CC50 (KM12; [7]) was over 100 µM and the TGI (KM12; read-out: pTGI) was over 100 µM. The GI50 ([3]; MOLT-4) was 1.82 µM, the CC50 ([3]; MOLT-4, read-out: pLC50 (the source's name) (converted)) was over 100 µM and the TGI ([3]; MOLT-4, read-out: pTGI (converted)) was 6.31 µM. The GI50 (786-0) was 3.02 µM, the CC50 (786-0; [7]) was over 100 µM and the TGI (786-0; read-out: pTGI) was 43.7 µM. For the same molecule, the GI50 (SR) was 2.34 µM, the CC50 (SR; [7]) was over 100 µM and the TGI (SR; read-out: pTGI (converted)) was 7.59 µM. It also gave an IC50 (L1210) of 3.5 µM, a GI50 (HT-29) of 2.14 µM and a CC50 (HT-29; [7]) of 57.5 µM. The TGI (HT-29; read-out: pTGI (converted)) was 6.76 µM, the GI50 ([4]; HCT-15) was 3.16 µM and the CC50 ([4]; HCT-15, read-out: pLC50 (the source's name) (converted)) was over 100 µM. For the same molecule, the TGI ([4]; HCT-15, read-out: pTGI) was over 100 µM, the IC50 (CAKI-1) was 9.5 µM and the GI50 (PC-3) was 2.45 µM. For the same molecule, the CC50 (PC-3; [7]) was over 100 µM, the TGI (PC-3; read-out: pTGI) was over 100 µM and the GI50 ([5]; SF-295) was 2.88 µM. For the same molecule, the CC50 ([5]; SF-295, read-out: pLC50 (the source's name) (converted)) was over 100 µM, the TGI ([5]; SF-295, read-out: pTGI) was over 100 µM and the GI50 (HOP-62) was 3.89 µM. The CC50 (HOP-62; [7]) was over 100 µM, the TGI (HOP-62; read-out: pTGI) was over 100 µM and the GI50 (HCT-116) was 2.4 µM. The CC50 (HCT-116; [7]) was over 100 µM, the TGI (HCT-116; read-out: pTGI (converted)) was 10 µM and the GI50 ([6]; OVCAR-3) was 3.98 µM. The CC50 ([6]; OVCAR-3, read-out: pLC50 (the source's name) (converted)) was over 100 µM, the TGI ([6]; OVCAR-3, read-out: pTGI) was over 100 µM and the GI50 (DU-145) was 5.37 µM. It also gave a CC50 (DU-145; [7]) of over 100 µM, a TGI (DU-145; read-out: pTGI) of over 100 µM and a GI50 (IGROV-1) of 5.75 µM. For the same molecule, the CC50 (IGROV-1; [7]) was over 100 µM, the TGI (IGROV-1; read-out: pTGI) was over 100 µM and the GI50 (SK-MEL-5) was 1.74 µM. For the same molecule, the CC50 (SK-MEL-5; [7]) was 6.31 µM and the TGI (SK-MEL-5; read-out: pTGI (converted)) was 3.31 µM.
